Measured values pooled from the literature.
Compare with care: the assays were run in different laboratories.
Target: Testis-specific serine/threonine-protein kinase 1 (TSSK1B, Homo sapiens, UniProt Q9BXA7)
Residues used in one study (Q9BXA7 1-367): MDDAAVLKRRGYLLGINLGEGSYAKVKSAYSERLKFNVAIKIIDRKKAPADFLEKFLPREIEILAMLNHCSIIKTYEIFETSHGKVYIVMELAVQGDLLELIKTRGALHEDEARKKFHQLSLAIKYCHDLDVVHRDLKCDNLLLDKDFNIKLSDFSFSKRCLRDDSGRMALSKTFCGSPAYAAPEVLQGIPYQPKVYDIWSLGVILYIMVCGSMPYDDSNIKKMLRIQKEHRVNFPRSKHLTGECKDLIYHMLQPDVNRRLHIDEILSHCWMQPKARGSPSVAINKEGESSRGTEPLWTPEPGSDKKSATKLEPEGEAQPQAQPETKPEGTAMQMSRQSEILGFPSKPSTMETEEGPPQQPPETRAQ

`C[C@H]1CCN(c2nccc(-c3cnn4ncccc34)n2)C1` has a remaining binding of 98% (binding; 1 µM).
`O=C(c1ccc(Nc2ncc(Cl)c(-c3cc4ccccc4s3)n2)cc1)N1CCC(N2CCCC2)CC1` has a remaining binding of 85% (binding, competition with immobilised ligand; 1 µM).
`CCN1CCN(Cc2ccc(C(=O)Nc3ccc(C)c(Oc4ccc5c(c4)CC(=O)N5)c3)cc2C(F)(F)F)CC1` has a remaining binding of 93% (binding, competition with immobilised ligand; 1 µM).
`COc1cnc(Nc2cccc(S(N)(=O)=O)c2)nc1N1CCN(c2ccccc2)C(=O)C1` has a remaining binding of 92% (binding, competition with immobilised ligand; 1 µM).
For `Nc1ncc2c(n1)-c1c([nH]c3ccc(C#CC4CC4)cc13)CCCC2`, the remaining binding was 100% (binding, competition with immobilised ligand; 1 µM).
`CN(C)c1ncc(F)c(-c2cnn3ncccc23)n1` has a remaining binding of 100% (binding; 1 µM).
For `O=C(c1ccc(Nc2nccc(-c3cc4ccccc4s3)n2)cc1)N1CCC(N2CCCC2)CC1`, the remaining binding was 100% (binding, competition with immobilised ligand; 1 µM).
With `COc1ccc2c(c1)O[C@@H](c1ccc(OC)c(OC)c1)C[C@H]2NC(=O)C1(c2ccc3c(c2)OC(F)(F)O3)CC1` the remaining binding was 100% (cell-free assay, competition with immobilised ligand; 1 µM).
`O=C(Nc1c[nH]nc1C(=O)NC1CCNCC1)c1cc(F)cc(F)c1` has a remaining binding of 100% (binding, competition with immobilised ligand; 1 µM).
`Cc1cnn2ncc(-c3ccnc(N(C)C)n3)c2c1` has a remaining binding of 100% (binding; 1 µM).
The remaining binding of `NS(=O)(=O)c1cc(NC(=O)C2(c3ccccc3Cl)CC2)ccc1Oc1cccc(Cl)c1` is reported as 100% (cell-free assay, competition with immobilised ligand; 1 µM).
The remaining binding of `C[C@@H]1CN(c2ccc3ncc(-c4ccc5[nH]nc(C6CC6)c5c4)n3n2)C[C@H](C)O1` is reported as 78% (binding, competition with immobilised ligand; 50 nM).
`N[C@H]1CCN(c2nccc(-c3cnn4ncccc34)n2)C1` gave a remaining binding of 100% (binding; 1 µM).
`O=C(O)[C@@H]1[C@@H](Cn2nnc3ccccc3c2=O)CC[C@H]1C(=O)c1ccc(OCCC2CCOCC2)cc1` gave a remaining binding of 100% (cell-free assay, competition with immobilised ligand; 1 µM).
`CNC(=O)[C@@H]1CC[C@@H](n2c(-c3ccc4cnccc4c3)nc3ccc(C(=O)NCc4cccc(C(N)=O)c4)cc32)C1` has a remaining binding of 93% (binding, competition with immobilised ligand; 1 µM).
With `CN(C)c1nccc(-c2cnc3ncccn23)n1` the remaining binding was 100% (binding; 1 µM).
The remaining binding of `NS(=O)(=O)c1cc(NC(=O)Cc2ccccc2)ccc1Oc1cccc(Cl)c1` is reported as 100% (cell-free assay, competition with immobilised ligand; 1 µM).
`c1cncc(-c2cccc(Nc3nccc(NC4CCCCC4)n3)c2)c1` gave a remaining binding of 60% (binding, competition with immobilised ligand; 10 µM).
With `CSc1cccnc1N1CCN(Cc2nc3ccccc3[nH]2)CC1` the remaining binding was 100% (cell-free assay, competition with immobilised ligand; 1 µM).
The remaining binding of `CC1CCCN1c1nccc(-c2cnn3ncccc23)n1` (stereo not shown) is reported as 100% (binding; 1 µM).
`O=C(NCCCN1CCOCC1)c1ccc(Nc2nccc(-c3cc4ccccc4s3)n2)cc1` has a remaining binding of 93% (binding, competition with immobilised ligand; 1 µM).
`O=C(N1CCS(=O)(=O)CC1)N1C[C@H](c2ccc(OC(F)(F)F)cc2)C[C@H](c2nc(C3CC3)no2)C1` gave a remaining binding of 95% (cell-free assay, competition with immobilised ligand; 1 µM).
The remaining binding of `CN(c1nccc(-c2cnn3ncccc23)n1)C1CC1` is reported as 100% (binding; 1 µM).
`C[C@@H](c1ccc(-n2cnc3c(N)ncnc32)cc1)N1CCc2nn(C)c(Cc3ccccc3)c2C1=O` has a remaining binding of 100% (binding, competition with immobilised ligand; 0.1 µM).
`COc1cc(-c2cn(C3CCc4ccccc4N(CC(F)(F)F)C3=O)nn2)ccc1-n1ccc(C)n1` (stereo not shown) gave a remaining binding of 83% (cell-free assay, competition with immobilised ligand; 1 µM).
